Experimental data as given in article PMC4180501 (Biochimica et biophysica acta, 2012).
Numbering of substitutions follows the chain as printed.

Tests used:
[1] = target: T1, GK-W99 (W167F/W257F) (Homo sapiens, UniProt P35557, W167F/W257F); experiment: NADP+-coupled spectrophotometric kinetic assay; type: biochemical; details: W-99, no GKA
T1 sequence (P35557 1-465 W167F/W257F): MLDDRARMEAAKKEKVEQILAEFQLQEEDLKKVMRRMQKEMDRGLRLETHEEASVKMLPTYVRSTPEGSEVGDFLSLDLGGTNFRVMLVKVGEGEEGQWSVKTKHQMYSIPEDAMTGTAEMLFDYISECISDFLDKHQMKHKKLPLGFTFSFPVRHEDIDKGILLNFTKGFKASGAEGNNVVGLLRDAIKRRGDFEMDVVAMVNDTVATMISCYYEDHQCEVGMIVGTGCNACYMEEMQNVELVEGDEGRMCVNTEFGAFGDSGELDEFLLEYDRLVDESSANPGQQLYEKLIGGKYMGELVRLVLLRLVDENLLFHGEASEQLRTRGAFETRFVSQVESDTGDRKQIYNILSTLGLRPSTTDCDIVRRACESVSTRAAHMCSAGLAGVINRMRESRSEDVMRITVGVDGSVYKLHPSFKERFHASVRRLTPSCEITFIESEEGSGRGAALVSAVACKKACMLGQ
Method in brief: (§1)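 Recombinant human β-cell glucokinase single-Trp variant, expressed in E. coli as a GST fusion and sequence-verified. Catalytic parameters came from an NADP+-coupled spectrophotometric assay run with or without 30% glycerol. Hill coefficient and glucose S0.5 were obtained by fitting v/Vmax = [glucose]^H/(K′+[glucose]^H), with […].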

[2] = target: T1, GK-W99 (W167F/W257F); experiment: DSC thermal denaturation; details: W-99 in buffer, 300 mM D-glucose
Method in brief: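 Samples were degassed and scanned by DSC at 0.25 degree/min against a reference holding everything except protein. Tm and calorimetric ΔH were taken by integrating the Cp-vs-temperature thermogram; Cpm is the apparent heat capacity at the maximum.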

[3] = target: T2, GK- W257 (W99R/W167F) (Homo sapiens, UniProt P35557, W167F/W99R); experiment: D-glucose binding by tryptophan fluorescence titration; details: W-257, no GKA
T2 sequence (P35557 1-465 W99R/W167F): T1 sequence (P35557 1-465 W167F/W257F) with W99R, F257W

[4] = target: T3, GK-W167 (W99R/W257F) (Homo sapiens, UniProt P35557, W257F/W99R); experiment: NADP+-coupled spectrophotometric kinetic assay; type: biochemical; details: W-167, no GKA
T3 sequence (P35557 1-465 W99R/W257F): T1 sequence (P35557 1-465 W167F/W257F) with W99R, F167W
Method in brief: as §1

[5] = target: T4, GK-WT (Homo sapiens, UniProt P35557); experiment: NADP+-coupled spectrophotometric kinetic assay; type: biochemical; details: GK-WT, no GKA
T4 sequence (P35557 1-465): T1 sequence (P35557 1-465 W167F/W257F) with F167W, F257W

[6] = target: T4, GK-WT; experiment: D-glucose binding by tryptophan fluorescence titration; details: for ΔG of glucose binding / ΔH of glucose binding / ΔS of glucose binding: pure wild type GK, 25 °C, pH 7.3, Vant Hoff plot

- Glucose S0.5 ([1]; 30% glycerol): 6.53 mM
- kcat ([1]; 30% glycerol): 6.10 s⁻¹
- kcat/S0.5 ([1]; 30% glycerol): 930 M⁻¹ s⁻¹
- nH (Hill coefficient towards glucose) ([1]; 30% glycerol): 1.52
- Glucose S0.5 ([1]; no glycerol): 21.0 mM
- kcat ([1]; no glycerol): 8.47 s⁻¹
- kcat/S0.5 ([1]; no glycerol): 400 M⁻¹ s⁻¹
- nH (Hill coefficient towards glucose) ([1]; no glycerol): 1.24
- Cp^m [2]: 100.8 kJ/mol/°C
- ΔH thermal denaturation [2]: 102 kcal/mol
- Tm ([2]; DSC): 49.6 °C
- Kd ([3]; 20% glycerol): 2.09 mM
- Kd ([3]; no glycerol): 11.3 mM
- Glucose S0.5 ([4]; 30% glycerol): 0.82 mM
- kcat ([4]; 30% glycerol): 26.2 s⁻¹
- nH (Hill coefficient towards glucose) ([4]; 30% glycerol): 1.32
- Glucose S0.5 ([4]; no glycerol): 2.28 mM
- kcat ([4]; no glycerol): 69.9 s⁻¹
- nH (Hill coefficient towards glucose) ([4]; no glycerol): 1.53
- Glucose S0.5 ([5]; 30% glycerol): 3.15 mM
- nH (Hill coefficient towards glucose) ([5]; 30% glycerol): 1.78
- Glucose S0.5 ([5]; no glycerol): 6.26 mM
- nH (Hill coefficient towards glucose) ([5]; no glycerol): 1.69
- Kd ([6]; D-glucose binding KD, GK-WT, no GKA, 20% glycerol): 1.8 mM
- Kd ([6]; D-glucose binding KD, GK-WT, no GKA, no glycerol): 7.4 mM
- Kd ([6]; glucose KD, 11 °C, absence of glycerol): 13.7 mM
- Kd ([6]; glucose KD, 45 °C, presence of glycerol): 1.15 mM
- ΔG of glucose binding ([6]; 20% glycerol): -3.82 kcal/mol
- ΔH of glucose binding ([6]; 20% glycerol): 4.78 ± 0.72 kcal/mol
- ΔS of glucose binding ([6]; 20% glycerol): 120+/−9 J/mol*K
- ΔG of glucose binding ([6]; no glycerol): -3.13 kcal/mol
- ΔH of glucose binding ([6]; no glycerol): 8.13 ± 0.48 kcal/mol
- ΔS of glucose binding ([6]; no glycerol): 157+/−4 J/mol*K
SMILES: OC[C@H]1OC(O)[C@H](O)[C@@H](O)[C@@H]1O (stereo partly drawn) [D-glucose]
